Laboratory results: ChEMBL document CHEMBL1629563, “Pharmacokinetic and safety evaluation of BILR 355, a second-generation nonnucleoside reverse transcriptase inhibitor, in healthy volunteers” (Antimicrob Agents Chemother, 2008)

How the values were obtained:
[1] = tested on: Homo sapiens; assay: Toxicity in healthy human assessed as occurrence of abdominal pain at 12.5 mg, po administered as single dose relative to control; type: organism-based, Abdomen; conditions: in vivo
[2] = tested on: Homo sapiens; assay: Toxicity in healthy human assessed as occurrence of frequent bowel movements at 25 mg, po administered as single dose relative to control; type: organism-based; conditions: in vivo
[3] = Apparent volume of distribution at steady state in healthy human at 12.5 mg, po administered as single dose; type: ADME, organism-based; conditions: in vivo, read-out: Vss/F
In short: (§1)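 Healthy male volunteers, six active plus two placebo per dose group, single oral dose in PEG solution with 200 ml water after overnight fast; breakfast 60 to 90 min post-dose. EDTA plasma sampled predose to 144 h. Assayed by validated LC-MS/MS after protein precipitation. Noncompartmental analysis, AUC by linear up/log down trapezoidal rule; Vss = CL/F·(MRTp.o. − 1/Ka).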

[4] = tested on: Homo sapiens; assay: Ratio of Cmax in human at 25 mg, po in presence of 100 mg of ritonavir to Cmax in human at 25 mg, po; type: ADME, organism-based; conditions: in vivo
[5] = Renal clearance in healthy human at 25 mg, po administered as single dose coadministered with 100 mg of ritonavir by high-pressure liquid chromatography-tandem mass spectrometry/mass spectrometry method; type: ADME, organism-based, Kidney; conditions: in vivo, read-out: CL_renal (converted)
[6] = tested on: Homo sapiens; assay: Toxicity in healthy human assessed as occurrence of maculopapular rash at 100 mg, po administered as single dose; type: organism-based; conditions: in vivo
[7] = Drug excretion in healthy human urine assessed as unchanged drug at 75 mg, po administered as single dose by high-pressure liquid chromatography-tandem mass spectrometry/mass spectrometry method; type: ADME, organism-based; conditions: read-out: Drug uptake
In short: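 Urine was collected by weight after one oral dose of BILR 355 in PEG solution in fasted healthy males. Intervals were predose blank, 0-6, 6-24 and 24-72 h, with the bladder voided before each. Aliquots were stored at −20°C and assayed by LC-MS/MS. fe = amount of unchanged drug excreted (Ae) as a percentage of the administered dose.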

[8] = Apparent oral clearance in healthy human at 5 mg, po administered as single dose; type: ADME, organism-based; conditions: in vivo; in short: as §1
[9] = Drug excretion in healthy human urine assessed as unchanged drug at 87.5 mg, po administered as single dose coadministered with 100 mg of ritonavir by high-pressure liquid chromatography-tandem mass spectrometry/mass spectrometry method; type: ADME, organism-based; conditions: read-out: Drug uptake
In short: (§2)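 Ritonavir 100 mg was given 10 h before and with one oral dose of BILR 355 in PEG solution. Urine was collected by weight as predose blank, then 0-6, 6-24 and 24-72 h, stored at −20°C and assayed by LC-MS/MS. fe = unchanged drug excreted (Ae) as a percentage of dose. Line 50: high-fat breakfast 30 min before dosing.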

[10] = AUC (0 to infinity) in healthy human at 37.5 mg, po administered as single dose coadministered with 100 mg of ritonavir; type: ADME, organism-based; design: dose 37.5 mg, route oral, time infinity; conditions: plasma
In short: (§3)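 Healthy male volunteers, fasted. Ritonavir 100 mg given 10 h before and again together with single oral BILR 355 in PEG solution. EDTA plasma sampled predose to 144 h. LC-MS/MS assay after protein precipitation. Noncompartmental analysis, AUC by linear up/log down trapezoidal rule; Vss = CL/F·(MRTp.o. − 1/Ka).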

[11] = tested on: Homo sapiens; assay: Toxicity in healthy human assessed as occurrence of migraine at 50 mg, po administered as single dose relative to control; type: organism-based; conditions: in vivo
[12] = tested on: Homo sapiens; assay: Toxicity in healthy human assessed as occurrence of headache at 75 mg, po administered as single dose relative to control; type: organism-based; conditions: in vivo
[13] = Renal clearance in high fat fed healthy human at 50 mg, po administered as single dose coadministered with 100 mg of ritonavir by high-pressure liquid chromatography-tandem mass spectrometry/mass spectrometry method; type: ADME, organism-based, Kidney; conditions: in vivo, read-out: CL_renal (converted)
[14] = Drug excretion in healthy human urine assessed as unchanged drug at 25 mg, po administered as single dose coadministered with 100 mg of ritonavir by high-pressure liquid chromatography-tandem mass spectrometry/mass spectrometry method; type: ADME, organism-based; conditions: read-out: Drug uptake; in short: as §2
[15] = tested on: Homo sapiens; assay: Apparent oral clearance in healthy human at 75 mg, po administered as single dose; type: ADME, organism-based; conditions: in vivo; in short: as §1
[16] = tested on: Homo sapiens; assay: Toxicity in healthy human assessed as occurrence of fatigue at 37.5 mg, po administered as single dose coadministered with 100 mg of ritonavir; type: organism-based; conditions: in vivo
[17] = tested on: Homo sapiens; assay: Toxicity in high fat fed healthy human assessed as occurrence of fatigue at 50 mg, po administered as single dose coadministered with 100 mg of ritonavir; type: organism-based; conditions: in vivo
[18] = AUC (0 to last) in healthy human at 75 mg, po administered as single dose coadministered with 100 mg of ritonavir; type: ADME, organism-based; design: dose 75 mg, route oral, time 0 - last; conditions: plasma; in short: as §3
[19] = Apparent volume of distribution at steady state in healthy human at 5 mg, po administered as single dose coadministered with 100 mg of ritonavir; type: ADME, organism-based; conditions: in vivo, read-out: Vss/F
In short: (§4)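 Healthy male volunteers, fasted overnight, got one oral dose of BILR 355 in PEG solution with 200 ml water. Ritonavir 100 mg was given 10 h before and again with the dose. Plasma was sampled (EDTA) from predose to 144 h and assayed by validated LC-MS/MS. Cmax and Vz/F came from noncompartmental analysis. Vss/F = CL/F·(MRTp.o. − 1/Ka), with Ka from compartmental modelling.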

[20] = tested on: Homo sapiens; assay: Toxicity in healthy human assessed as occurrence of nausea at 100 mg, po administered as single dose relative to control; type: organism-based; conditions: in vivo
[21] = Half life in healthy human at 12.5 mg, po administered as single dose coadministered with 100 mg of ritonavir; type: ADME, organism-based; conditions: in vivo
[22] = AUC (0 to last) in healthy human at 25 mg, po administered as single dose coadministered with 100 mg of ritonavir; type: ADME, organism-based; design: dose 25 mg, route oral, time 0 - last; conditions: plasma; in short: as §3
[23] = Cmax in healthy human at 12.5 mg, po administered as single dose coadministered with 100 mg of ritonavir by high-pressure liquid chromatography-tandem mass spectrometry/mass spectrometry method; type: ADME, organism-based; design: dose 12.5 mg, route oral; conditions: in vivo; in short: as §4
[24] = Tmax in healthy human at 75 mg, po administered as single dose coadministered with 100 mg of ritonavir; type: ADME, organism-based; conditions: in vivo
[25] = tested on: Homo sapiens; assay: Toxicity in healthy human assessed as occurrence of migraine at 25 mg, po administered as single dose relative to control; type: organism-based; conditions: in vivo
[26] = Mean residence time in healthy human at 75 mg, po administered as single dose; type: ADME, organism-based; conditions: in vivo
[27] = tested on: Homo sapiens; assay: Toxicity in healthy human assessed as occurrence of increase in alanine aminotransferase level at 100 mg, po administered as single dose relative to control; type: organism-based; conditions: in vivo
[28] = tested on: Homo sapiens; assay: Toxicity in healthy human assessed as occurrence of constipation at 5 mg, po administered as single dose relative to control; type: organism-based; conditions: in vivo
[29] = Apparent volume of distribution at steady state in healthy human at 25 mg, po administered as single dose; type: ADME, organism-based; conditions: in vivo, read-out: Vss/F; in short: as §1
[30] = tested on: Homo sapiens; assay: Toxicity in high fat fed healthy human assessed as occurrence of diarrhea at 50 mg, po administered as single dose coadministered with 100 mg of ritonavir; type: organism-based; conditions: in vivo
[31] = tested on: Homo sapiens; assay: Toxicity in healthy human assessed as occurrence of fatigue at 25 mg, po administered as single dose coadministered with 100 mg of ritonavir; type: organism-based; conditions: in vivo
[32] = Renal clearance in healthy human at 25 mg, po administered as single dose by high-pressure liquid chromatography-tandem mass spectrometry/mass spectrometry method; type: ADME, organism-based, Kidney; conditions: in vivo, read-out: CL_renal (converted)
[33] = Renal clearance in healthy human at 50 mg, po administered as single dose by high-pressure liquid chromatography-tandem mass spectrometry/mass spectrometry method; type: ADME, organism-based, Kidney; conditions: in vivo, read-out: CL_renal (converted)

Compound: CCN1c2ncc(CCOc3cc[n+]([O-])c4ccccc34)cc2C(=O)N(C)c2cccnc21 [BILR 355]
- Activity [1]: 0%
- Activity [2]: 0%
- Vd/F [3]: 1460 L
- Ratio [4]: 5.4
- CL renal [5]: 6.5 mL/min
- Activity [6]: 0%
- dose excreted [7]: 0.602%
- CL/F [8]: 2480 mL/min
- dose excreted [9]: 5.96%
- AUC(0-inf) [10]: 5960 ng·h/mL
- Activity [11]: 0%
- Activity [12]: 0%
- CL renal [13]: 4.98 mL/min
- dose excreted [14]: 6.62%
- CL/F [15]: 272 L/h
- Activity [16]: 0%
- Activity [17]: 16.7%
- AUC(0-t) [18]: 12100 ng·h/mL
- Vd/F [19]: 166 L
- Activity [20]: 0%
- half-life [21]: 15.9 h
- AUC(0-t) [22]: 4140 ng·h/mL
- Cmax [23]: 74.1 ng/mL
- Tmax [24]: 1.63 h
- Activity [25]: 0%
- MRT [26]: 2.95 h
- Activity [27]: 0%
- Activity [28]: 0%
- Vd/F [29]: 914 L
- Activity [30]: 0%
- Activity [31]: 0%
- CL renal [32]: 11.5 mL/min
- CL renal [33]: 9.15 mL/min
